Screening data as filed in PubChem.
In the library only some 1.5% were active in any assay of this set; here they are far more common.
APJ agonist – activates the human apelin receptor APJ; P35414; CHO-K1 APJ PathHunter beta-arrestin, luminescence; 0% DMSO wells, 100% apelin; activation, % at 20 µM; 330,000 tested, 0.11% active;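 active means activation more than six SD over the plate average, tested at 20 µM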
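Test system: CHO-K1 APJ beta-arrestin complementation cell line. Amount: cell density 1000 per well. Controls: DMSO negative, 10 nM Apelin-13 positive. Signal: luminescent beta-gal fragment complementation, chemiluminescent substrate. Read-out basis: agonist-driven arrestin binding to APJ. Timing: compound stimulation 90 min at 25 °C, detection 60 min.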
CCR6 antag – antagonists of human CCR6 receptor. CHO-K1 CCR6 PathHunter beta-arrestin, luminescence, CCL20-stimulated. AID 493098. 340,000 tested, 0.49% active. inhibition, % at 20 µM;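 active means compounds whose inhibition of the agonist-driven luminescence signal at 20 µM reaches about 50%, limit read from the data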;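 further: cells stimulated with CCL20 at 14 nM final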
APJ antagonist – APJ receptor antagonism. P35414. CHO-K1 APJ beta-arrestin complementation, luminescence. inhibition, % at 20 µM. 330,000 tested, 0.32% active. AID 2521;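 active means inhibition above about 40% at 20 µM, limit read from the data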;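 further: cells challenged with 10 nM apelin-13 agonist together with compound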
EBI2 block – blocks human EBI2 receptor beta-arrestin signaling. P32249. AID 651636. inhibition, % at 5 µM. EBI2 beta-arrestin recruitment, luminescence, 7a,25-OHC stimulated. 360,000 tested, 0.81% active; in the data active means inhibition above about 38%;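 further: enzyme fragment complementation signal reports receptor beta-arrestin coupling in cells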
CXCR6 block – CXCR6 (human) receptor inhibition. 360,000 tested, 0.36% active. CHO-K1 PathHunter CXCR6 beta-arrestin, luminescence. inhibition, % at 20 µM. AID 602244; in the data active means inhibition above about 34%, passing the limit was not always enough;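 further: antagonist mode with CXCL16 agonist at 10 nM final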
Target sequence (O00574 whole entry, looked up): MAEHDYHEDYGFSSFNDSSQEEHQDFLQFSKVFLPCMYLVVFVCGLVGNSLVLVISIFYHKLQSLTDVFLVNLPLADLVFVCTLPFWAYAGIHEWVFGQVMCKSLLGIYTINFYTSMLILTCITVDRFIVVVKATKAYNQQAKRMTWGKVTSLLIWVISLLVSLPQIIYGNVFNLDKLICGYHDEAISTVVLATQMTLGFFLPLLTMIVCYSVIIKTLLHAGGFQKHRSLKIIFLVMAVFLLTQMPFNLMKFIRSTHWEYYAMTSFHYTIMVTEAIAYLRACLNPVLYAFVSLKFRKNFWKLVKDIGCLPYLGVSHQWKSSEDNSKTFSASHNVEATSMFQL
APJ antag conf – confirmation of human APJ apelin receptor antagonists; shares compounds with APJ antagonist; APJ beta-arrestin recruitment, luminescence, antagonist mode; inhibition, % at 20 µM; 950 tested, 66% active; in the data active means inhibition above about 50%
Hits are given with their value; – = inactive; · = not tested or not shown.

SMILES	APJ agonist	CCR6 antag	APJ antagonist	EBI2 block	CXCR6 block	APJ antag conf
CCOC(=O)N1CCN(C(=O)c2cccn3c(=O)c4cc(Cl)ccc4nc23)CC1	–	–	–	–	–	·
COc1ccc(S(=O)(=O)N2CCC(=O)N2)cc1	–	–	46	–	–	–
COc1cc(/C=C(\C#N)c2nc3ccccc3s2)cc([N+](=O)[O-])c1O	–	60	51	–	44	88
CN(Cc1ccccc1)C(=S)NC(=O)C1CCCCC1	–	–	–	–	–	·
CC(=O)C1=C(c2cccc([N+](=O)[O-])c2)N(C(C)=O)n2c(C)nnc2S1	–	70	107	58	–	154
Cc1cc(C)nc(NS(=O)(=O)c2ccc(NC(=S)NC(=O)C3CCCC3)cc2)n1	–	–	43	–	–	–
Cn1cc(SCC(=O)Nc2ccc3c(c2)OCO3)c2ccccc21	–	–	–	–	–	·
COc1ccc(C(C(=O)NC2CCCC2)N(C(=O)CNC(=O)c2ccco2)c2cccnc2)cc1 (stereo unspecified)	–	–	–	–	–	·
CC12CCC(=O)N1C(C(=O)Nc1ccccc1N1CCCCC1)CS2 (stereo unspecified)	–	–	–	–	–	·
N=C1/C(=C/c2ccc(-c3cccc(C(=O)O)c3)o2)C(=O)N=C2SC=C(c3ccccc3)N12	–	57	40	–	–	53
COc1ccc(C2=CC(=O)C[C@H](c3ccc(F)cc3)C2)cc1F	–	–	–	–	–	·
CC1CCCCN1C(=O)CSc1nc2cc3c(cc2c(=O)n1Cc1ccc2c(c1)OCO2)OCO3 (stereo unspecified)	–	–	55	–	–	57
O=C(CCC1CCCC1)N1CCN(C(=O)COc2ccccc2)CC1	–	–	–	–	–	·
CCN1C(=O)/C(=C\C=C2/C=CC=CN2CC)SC1=S	–	64	65	–	54	122
COc1ccc(C(=O)/C=C/C(=O)N(Cc2ccccc2OC)C(C(=O)NC2CCCCC2)c2ccncc2)c(O)c1 (stereo unspecified)	–	–	–	–	–	·
CCN(CC)S(=O)(=O)c1cc(OC)ccc1N=Nc1ccc(O)c2ncccc12	–	55	43	–	–	–
Cc1cccc(-c2cc3c(nn2)-c2ccccc2C3=O)c1	–	–	–	–	–	·
CSCCC(C(=O)NC1CCCC1)n1c(-c2ccncc2)nc2ccccc21 (stereo unspecified)	·	·	·	–	·	·
O=C(NNc1ncc(C(F)(F)F)cc1Cl)c1c(Cl)cccc1Cl	–	–	–	–	–	65
O=C(Cn1nnc2ccccc21)OCC(=O)c1ccc(Cl)c(Cl)c1	–	73	91	–	–	111
Cc1cccc(C)c1NCC(=O)N1CCN(Cc2ccccc2)CC1	–	–	–	–	–	·
CCN(CC)CCCn1c2c(c(SCC(=O)Nc3ccccc3Cl)nc1=O)CCC2	–	–	–	–	–	·
OC1CN=C2CCCc3c2n(c2ccc(Cl)cc32)C1 (stereo unspecified)	–	68	61	–	52	101
Cc1noc(C)c1C(=O)OC(C)C(=O)NC(C)c1ccc(Cl)cc1Cl (stereo unspecified)	–	–	–	–	–	·
CCOC(CNC(=O)c1cccn2c(=O)c3cc(Cl)ccc3nc12)OCC	–	–	50	–	–	–
SMILES	APJ agonist	CCR6 antag	APJ antagonist	EBI2 block	CXCR6 block	APJ antag conf
O=C(CN1CCOCC1)NCc1cc([N+](=O)[O-])ccc1O	–	–	–	–	–	·
Cc1ccc(C(=O)OCc2nnc(-c3ccccc3)o2)cc1S(=O)(=O)N1CCOCC1	–	–	–	–	–	·
Cc1ccc(NNC(=O)c2cc(C(C)(C)C)nn2Cc2ccccc2)cc1	–	–	41	–	–	103
COc1cc(/C=C2/SC(=S)N(CC3CCCO3)C2=O)ccc1O (stereo unspecified)	–	73	48	–	42	88
Cc1cccc2sc(NS(=O)(=O)c3ccccc3)nc12	–	–	–	–	–	·
Fc1ccc(NC(=S)Nc2ccc(Cl)cc2Cl)cc1	–	–	57	·	·	63
CC(NC(=O)COC(=O)c1ccccc1O)C1CC2CCC1C2 (stereo unspecified)	–	–	–	–	–	·
CCOC(=O)Cc1c(-c2cccc(Cl)c2)nc2c3ccccc3ccn12	·	·	·	–	–	·
CN(Cc1ccccc1)C(=S)NC(=O)c1cccs1	–	–	41	–	–	–
COc1cc(/C=C2\SC(=S)N(Nc3ncc(C(F)(F)F)cc3Cl)C2=O)ccc1O	–	68	51	–	60	105
N#CCCN(C(=O)Nc1ccccc1)C1CCCCC1	·	–	·	–	–	·
N/C(=N\OC(=O)c1ccc2ccccc2c1)c1ccncc1	–	–	–	–	–	·
O=C(COC(=O)c1ccncc1)c1ccc(Cl)c(Cl)c1	–	–	74	–	–	86
COc1ccc(-c2cc3c(nn2)-c2ccccc2C3=O)cc1	–	–	40	51	–	143
CC1Nc2ncnc(N3CCN(c4ccccn4)CC3)c2N(Cc2ccccc2)C1=O (stereo unspecified)	–	79	65	45	68	110
Cc1cc(Br)c(Cl)cc1NC(=O)CN1C(=O)C2C3CC(c4ccccc4)C(C3)C2C1=O (stereo unspecified)	–	–	55	–	–	–
Cc1ccc(-c2nc3sc(C(N)=O)c(N)c3c3c2CCCC3)cc1	–	–	–	–	–	·
C=CCn1c(=O)/c(=C2/Sc3cc(OC)ccc3N2C)s/c1=C1\C(=O)N(CC)C(=S)N1C	–	·	50	·	·	76
COc1cc([N+](=O)[O-])cc(/C=N/NC(=O)C(O)(c2ccccc2)c2ccccc2)c1O	–	–	47	–	–	–
O=C(NC(=S)Nc1ccccn1)c1cc(-c2ccccc2)nc2ccccc12	–	–	–	–	–	·
CCOc1cc(/C=C2\SC(=S)N(Nc3ccccc3)C2=O)ccc1O	–	62	52	–	44	108
Cc1c(Cl)cccc1NC(=S)NNc1ncc(C(F)(F)F)cc1Cl	–	87	72	–	53	117
CCOc1ccc(C(=O)COc2ccc(NC(C)=O)cc2)cc1	–	–	–	–	–	·
CCOc1ccc(N=Nc2ccc(O)c3ncccc23)cc1	–	–	–	–	–	·
COc1ccc(NC(=O)/C(Cl)=C(/Cl)S(=O)Cc2ccc(Cl)cc2)cn1 (stereo unspecified)	–	100	83	71	100	105
SMILES	APJ agonist	CCR6 antag	APJ antagonist	EBI2 block	CXCR6 block	APJ antag conf
Oc1ccc(N=Nc2c(O)ccc3ccccc23)cc1	–	54	50	–	–	71
CC1CCN(C(=O)CCNS(=O)(=O)c2ccc3c(c2)c(=O)n(C)c(=O)n3C)CC1	–	–	–	–	–	·
CCOC(=O)c1nnn(-c2nonc2N)c1CN1CCCC1	–	–	–	–	–	·
CC(C)(C)OC(=O)N1CC2(CCCCC2)CC1Cc1ccc(C(F)(F)F)cc1 (stereo unspecified)	·	·	·	–	–	·
COc1cccc(NC(=S)N/N=C2\CC3CCC2(C)C3(C)C)c1 (stereo unspecified)	–	55	41	–	–	79
O=S(=O)(c1ccccc1)N1CCN(S(=O)(=O)c2ccc(F)cc2)CC1	–	–	–	–	–	·
